“Also recorded” adds a separate entry of the source. Where two headings read alike, the source gives them in different places.
Tests used:
HIV-1NL4–3 [1] = experiment: HIV-1/NL4–3 replication inhibition assay in MT-4 lymphocytes; type: cell-based; settings: for activity compared with 4 (EC50 0.019 μM): HIV-1NL4–3 infected MT-4 cell lines
Procedure, shortened: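 MT-4 cells infected with HIV-1 NL4-3 at MOI 0.01 in the presence of test compound. Culture supernatants were harvested on day 4 post-infection, and p24 antigen was measured by capture ELISA. IC50 was taken as the concentration that inhibits NL4-3 replication by 50%.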

NL4–3/V370A = settings: most prevalent bevirimat-resistant polymorphism; cited from earlier work
HIV-1NL4–3 [2] = settings: cited from earlier work
[3] = Human immunodeficiency virus 1, Lymphocyte, read-out: PIC50 (experimental)
[4] = Human immunodeficiency virus 1, MT4, 96 h

| Structure (SMILES) | IC50 (HIV-1NL4–3 [1]; [3]) [nM] | IC50 (HIV-1NL4–3 [1]; [4]) [nM] | activity compared with 4 (EC50 0.019 μM) (HIV-1NL4–3 [1]) | other results |
| --- | --- | --- | --- | --- |
| C=C(C)[C@@H]1CC[C@]2(C(=O)O)CC[C@]3(C)[C@H](CC[C@@H]4[C@@]5(C)CC[C@H](OC(=O)CC(C)(C)C(=O)O)C(C)(C)[C@@H]5CC[C@]43C)[C@@H]12 [Compound 3, 3-O-(3′,3′-dimethylsuccinyl)betulinic acid, reference compound] | 64.6 | 65 ± 1.9 | – | – |
| C=C(C)[C@@H]1CC[C@]2(C(=O)N3CCN(C(=O)/C=C/c4ccc5c(c4)OCO5)CC3)CC[C@]3(C)[C@H](CC[C@@H]4[C@@]5(C)CC[C@H](OC(=O)CC(C)(C)C(=O)O)C(C)(C)[C@@H]5CC[C@]43C)[C@@H]12 [Compound 4] | 19.1 | 19 ± 5.4 | – | activity increase compared with 3 against NL4–3/V370A (NL4–3/V370A): 51 fold; activity increase compared with 3 against NL4–3 (HIV-1NL4–3 [2]): three-fold |
| C=C(C)[C@@H]1CC[C@]2(C(=O)N3CCN(C(=O)/C=C/c4ccc(OC)c(OC)c4)CC3)CC[C@]3(C)[C@H](CC[C@@H]4[C@@]5(C)CC[C@H](OC(=O)CC(C)(C)C(=O)O)C(C)(C)[C@@H]5CC[C@]43C)[C@@H]12 [Compound 9b] | 28.8 | 29 ± 9.3 | – | – |
| C=C(C)[C@@H]1CC[C@]2(C(=O)N3CCN(C(=O)/C=C/c4ccc(N(C)C)cc4)CC3)CC[C@]3(C)[C@H](CC[C@@H]4[C@@]5(C)CC[C@H](OC(=O)CC(C)(C)C(=O)O)C(C)(C)[C@@H]5CC[C@]43C)[C@@H]12 [Compound 9i, (E)-4-(28-(4-(3-(4-(dimethylamino)phenyl)acryloyl)piperazine-1-carbonyl)lup-20(29)-en-3β-oxy)-2,2-dimethyl-4-oxobutanoic acid] | – | – | improved or comparable activity; also recorded: improved or similar activity | – |
| C=C(C)[C@@H]1CC[C@]2(C(=O)N3CCN(C(=O)/C=C/c4ccc(OCOC)c(OCOC)c4)CC3)CC[C@]3(C)[C@H](CC[C@@H]4[C@@]5(C)CC[C@H](OC(=O)CC(C)(C)C(=O)O)C(C)(C)[C@@H]5CC[C@]43C)[C@@H]12 [Compound 9r] | 50.1 | 50 ± 21 | – | – |
| C=C(C)[C@@H]1CC[C@]2(C(=O)N3CCN(C(=O)/C=C/c4ccc(OCOC)c(OC)c4)CC3)CC[C@]3(C)[C@H](CC[C@@H]4[C@@]5(C)CC[C@H](OC(=O)CC(C)(C)C(=O)O)C(C)(C)[C@@H]5CC[C@]43C)[C@@H]12 [Compound 9t, (E)-4-(28-(4-(3-(3-methoxy-4-(methoxymethoxy)phenyl)acryloyl)piperazine-1-carbonyl)lup-20(29)-en-3β-oxy)-2,2-dimethyl-4-oxobutanoic acid] | – | – | improved or comparable activity; also recorded: improved or similar activity | – |
| C=C(C)[C@@H]1CC[C@]2(C(=O)N3CCN(C(=O)/C=C/c4ccc(O)c(O)c4)CC3)CC[C@]3(C)[C@H](CC[C@@H]4[C@@]5(C)CC[C@H](OC(=O)CC(C)(C)C(=O)O)C(C)(C)[C@@H]5CC[C@]43C)[C@@H]12 [Compound 10a] | 28.2 | 28 ± 9.8 | – | – |
| C=C(C)[C@@H]1CC[C@]2(C(=O)N3CCN(C(=O)/C=C/c4ccc(O)c(OC)c4)CC3)CC[C@]3(C)[C@H](CC[C@@H]4[C@@]5(C)CC[C@H](OC(=O)CC(C)(C)C(=O)O)C(C)(C)[C@@H]5CC[C@]43C)[C@@H]12 [Compound 10c, (E)-4-(28-(4-(3-(4-hydroxy-3-methoxyphenyl)acryloyl)piperazine-1-carbonyl)lup-20(29)-en-3β-oxy)-2,2-dimethyl-4-oxobutanoic acid] | – | – | improved or comparable activity; also recorded: improved or similar activity | – |
| C=C(C)[C@@H]1CC[C@]2(C(=O)N3CCN(C(=O)CCc4ccc5c(c4)OCO5)CC3)CC[C@]3(C)[C@H](CC[C@@H]4[C@@]5(C)CC[C@H](OC(=O)CC(C)(C)C(=O)O)C(C)(C)[C@@H]5CC[C@]43C)[C@@H]12 [Compound 13m, 4-(28-(4-(3-(Benzo[d] [1,3]dioxol-5-yl)propanoyl)piperazine-1-carbonyl)lup-20(29)-en-3b-oxy)-2,2-dimethyl-4-oxobutanoic acid] | – | – | improved or comparable activity; also recorded: improved or similar activity | – |
| C=C(C)[C@@H]1CC[C@]2(C(=O)OCCCOC(=O)/C=C/c3ccc(OC)cc3)CC[C@]3(C)[C@H](CC[C@@H]4[C@@]5(C)CC[C@H](OC(=O)CC(C)(C)C(=O)O)C(C)(C)[C@@H]5CC[C@]43C)[C@@H]12 [Compound 20a] | – | – | – | fold less potent than 9e (HIV-1NL4–3 [1]; compared with piperazine-linked 9e): 11 fold |
| C=C(C)[C@@H]1CC[C@]2(C(=O)N3CCN(CCCCC(=O)N4CCN(C(=O)/C=C/c5ccc6c(c5)OCO6)CC4)CC3)CC[C@]3(C)[C@H](CC[C@@H]4[C@@]5(C)CC[C@H](OC(=O)CC(C)(C)C(=O)O)C(C)(C)[C@@H]5CC[C@]43C)[C@@H]12 [Compound 31] | – | 12 ± 4.1 | – | – |
| C=C(C)[C@@H]1CC[C@]2(C(=O)N3CCN(CCCCC(=O)N4CCN(c5cc(NCc6ccccc6)ncn5)CC4)CC3)CC[C@]3(C)[C@H](CC[C@@H]4[C@@]5(C)CC[C@H](OC(=O)CC(C)(C)C(=O)O)C(C)(C)[C@@H]5CC[C@]43C)[C@@H]12 [Compound 32, 4-(28-(4-(5-(4-(6-(Benzylamino)pyrimidin-4-yl)piperazin-1-yl)-5-oxopentyl)piperazine-1-carbonyl)lup-20(29)-en-3β-oxy)-2,2-dimethyl-4-oxobutanoic acid] | – | – | improved or comparable activity; also recorded: improved or similar activity | – |

— article PMC8176629 (European journal of medicinal chemistry, 2021)
